In ChEMBL document CHEMBL2417407, “Regioselective synthesis of phenanthrenes and evaluation of their anti-oxidant based anti-inflammatory potential” (Eur J Med Chem, 2013):
Values after ≈ are worked out from the molar mass of the structure shown.

Tests used:
[1] = tested on: THP-1; assay: Cytotoxicity against human THP1 cells assessed as cell viability at 50 uM after 24 hrs by CCK-8 assay relative to untreated control; format: cell-based; settings: thp-1, 24 h
How it was run: (§1)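 THP-1 cells were seeded at 2 × 10⁵ cells/well and exposed to compound in serum-free medium for 24 h at 37 °C under 5% CO2. CCK-8 reagent was then added for 2 h and absorbance was read at 450 nm. Relative viability was calculated as absorbance of treated cells divided by absorbance of untreated cells. Triplicates, two independent experiments.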

[2] = tested on: Radical scavenging activity; assay: Antioxidant activity assessed as DPPH free radical scavenging activity after 30 mins; format: functional
How it was run: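 Compound solution was mixed with 316 µM DPPH solution, giving final compound concentrations of 1, 5, 12.5, 25, 50 and 100 µg/mL. The mixture was shaken 1 min and incubated at 37 °C for 30 min. Absorbance was read at 517 nm and percent scavenging was calculated as [1 − (A1 − A2)/A0] × 100.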

[3] = Antioxidant activity assessed as ABTS free radical scavenging activity after 1 min; format: functional
How it was run: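 ABTS radical cation was generated from 7 mM ABTS stock and 2.45 mM potassium persulfate (final) left 16 h in the dark at room temperature. Working solution (1.0 mL) was added to the compound in methanol, giving final 1–100 µg/mL. Absorbance at 734 nm was read after exactly 1 min. Percent scavenging was calculated from absorbances as in the DPPH assay.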

[4] = tested on: THP-1; assay: Antiinflammatory activity in human THP1 cells assessed as inhibition of LPS-stimulated TNF-alpha release at 100 uM incubated for 1 hr prior to LPS challenge measured after 24 hrs by sandwich ELISA relative to untreated control; format: functional
How it was run: (§2)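 THP-1 cells were grown in RPMI 1640 with 10% heat-inactivated FBS, 1% non-essential amino acids, 1% glutamine, penicillin and streptomycin at 37 °C under 5% CO2. They were seeded at 2 × 10⁵ cells/well and pretreated with compound for 1 h in serum-free medium. LPS (E. coli O55:B5, 250 ng/mL) was then added for 24 h at 37 °C. Supernatant TNF-α was measured by sandwich ELISA, with LPS-stimulated cells taken as 0% inhibition. Triplicates, two independent experiments.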

[5] = tested on: THP-1; assay: Antiinflammatory activity in human THP1 cells assessed as inhibition of LPS-stimulated TNF-alpha release at 50 uM incubated for 1 hr prior to LPS challenge measured after 24 hrs by sandwich ELISA relative to untreated control; format: functional; how it was run: as §2
[6] = tested on: THP-1; assay: Antiinflammatory activity in human THP1 cells assessed as inhibition of LPS-stimulated TNF-alpha release at 10 uM incubated for 1 hr prior to LPS challenge measured after 24 hrs by sandwich ELISA relative to untreated control; format: functional; how it was run: as §2
[7] = tested on: THP-1; assay: Antiinflammatory activity in human THP1 cells assessed as inhibition of LPS-stimulated TNF-alpha release incubated for 1 hr prior to LPS challenge measured after 24 hrs by sandwich ELISA; format: functional, cell-based; how it was run: as §2
[8] = tested on: THP-1; assay: Antiinflammatory activity in human THP1 cells assessed as inhibition of LPS-stimulated TNF-alpha release at 1 uM incubated for 1 hr prior to LPS challenge measured after 24 hrs by sandwich ELISA relative to untreated control; format: functional; how it was run: as §2
[9] = tested on: THP-1; assay: Cytotoxicity against human THP1 cells assessed as cell viability at 1 uM after 24 hrs by CCK-8 assay relative to untreated control; format: cell-based; settings: thp-1, 24 h; how it was run: as §1
[10] = tested on: THP-1; assay: Cytotoxicity against human THP1 cells assessed as cell viability at 10 uM after 24 hrs by CCK-8 assay relative to untreated control; format: cell-based; settings: thp-1, 24 h; how it was run: as §1
[11] = Antioxidant activity assessed as galvinoxyl free radical scavenging activity after 20 mins; format: functional
[12] = tested on: THP-1; assay: Cytotoxicity against human THP1 cells assessed as cell viability at 100 uM after 24 hrs by CCK-8 assay relative to untreated control; format: cell-based; settings: thp-1, 24 h; how it was run: as §1

IC50 [2] [mg/L] | IC50 [3] [mg/L] | IC50 [11] [mg/L] | SMILES | fold change (FC) [1] | inhibition at 100 µM [4] [%] | inhibition at 50 µM [5] [%] | inhibition at 10 µM [6] [%] | inhibition [7] | inhibition at 1 µM [8] [%] | fold change (FC) [9] | fold change (FC) [10] | fold change (FC) [12]
31.51 (≈ 143 µM) | 36.11 (≈ 164 µM) | 43.7 (≈ 198 µM) | Cc1cc(C(C)(C)C)c(O)c(C(C)(C)C)c1 [BUTYLATED HYDROXYTOLUENE] | – | – | – | – | – | – | – | – | –
15.12 (≈ 85.8 µM) | 29.17 (≈ 166 µM) | 5.23 (≈ 29.7 µM) | O=C1O[C@H]([C@@H](O)CO)C(O)=C1O [ASCORBIC ACID] | – | – | – | – | – | – | – | – | –
27.8 (≈ 102 µM) | 16.98 (≈ 62.4 µM) | 17.97 (≈ 66 µM) | COc1cc(O)c2c(c1)CCc1c-2ccc(OC)c1O | 1.2 | 94 | 79 | 30 | Dose-dependent effect | 9 | 1.5 | 1.4 | 1.1
10.28 (≈ 37.8 µM) | 11.72 (≈ 43 µM) | 11.66 (≈ 42.8 µM) | COc1cc2c(c(OC)c1O)-c1ccc(O)cc1CC2 [FLAVANTHRIDIN] | 1.3 | 64 | 47 | 17.5 | Dose-dependent effect | 8 | 1.4 | 1.4 | 1.2
> 100 | > 100 | > 100 | c1ccc2c(c1)CCc1ccccc1-2 | 1.3 | 14.5 | 5 | 0 | – | 0 | 1.6 | 1.5 | 1.2
15.6 (≈ 53.7 µM) | 11.46 (≈ 39.5 µM) | 18.03 (≈ 62.1 µM) | Oc1cc(O)c2c(c1)OC(c1ccc(O)c(O)c1)C(O)C2 (stereo unspecified) [CATECHIN] | – | – | – | – | – | – | – | – | –
32.5 (≈ 119 µM) | 15.62 (≈ 57.4 µM) | 17.04 (≈ 62.6 µM) | COc1ccc2c(c1O)CCc1cc(O)cc(OC)c1-2 | 1.2 | 83 | 70 | 31 | Dose-dependent effect | 19.5 | 1.3 | 1.3 | 1
11.41 (≈ 31 µM) | 28.3 (≈ 76.8 µM) | 17.03 (≈ 46.2 µM) | COc1cc(/C=C/C(=O)CC(=O)/C=C/c2ccc(O)c(OC)c2)ccc1O [CURCUMIN] | 0.9 | 102 | 95.5 | 38 | Dose-dependent effect | 1.5 | 1.8 | 1.5 | 0.5
> 100 | > 100 | > 100 | c1ccc2c(c1)ccc1ccccc12 [PHENANTHRENE] | 1.2 | 8.5 | 6 | 0 | – | 0 | 1.4 | 1.3 | 1.1

SMILES | IC50 [2] [mg/L] | IC50 [3] [mg/L] | IC50 [11] [mg/L] | fold change (FC) [1] | inhibition at 100 µM [4] [%] | inhibition at 50 µM [5] [%] | inhibition at 10 µM [6] [%] | inhibition [7] | inhibition at 1 µM [8] [%] | fold change (FC) [9] | fold change (FC) [10] | fold change (FC) [12]
COc1cc2ccc3cc(O)ccc3c2c(OC)c1O | 11.18 (≈ 41.4 µM) | 13.39 (≈ 49.5 µM) | 11.79 (≈ 43.6 µM) | 1.1 | 67.5 | 34 | 15.5 | Dose-dependent effect | 3.5 | 1.4 | 1.3 | 1
